Bioassay records from PubChem BioAssay.
Only some compounds are listed: those with a hit (about 3.1% of all), similar ones and a draw of the others.
SENP8 block-1 = SENP8 protease inhibitors, primary screen, biochemical, luminescence; Sentrin-specific protease 8 (Homo sapiens), Q96LD8; purified SENP8, Z-RLRGG-aminoluciferin cleavage; inhibition, % at 10 µM; 1.2% of 330,000 active; in the data active = inhibition above about 50%
UBC13 inh = UBC13 polyubiquitin chain formation inhibitors, primary screen, biochemical, TR-FRET, uHTS. Ubiquitin-conjugating enzyme E2 N (Homo sapiens), P61088. inhibition, % at 20 µM. 0.47% of 330,000 active; in the data active = inhibition above about 45%, passing the limit was not always enough
SENP7 block = SENP7 protease inhibitors, primary screen, biochemical, luminescence, uHTS; inhibition, % at 5 µM; 1.5% of 330,000 active; AID 434973, 2010; Sentrin-specific protease 7 (Homo sapiens), Q9BQF6; recombinant SENP7, Z-RLRGG-aminoluciferin luminescence, 40 min;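 active = inhibition above about 50% at the single test dose, limit read from the data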
Apaf-1 inh = inhibitors of human Apaf-1 apoptosome, primary screen, biochemical, DEVD-Rh110 fluorescence, uHTS; Apoptotic protease-activating factor 1 (Homo sapiens), O14727; AID 489030, 2010; reconstituted apoptosome caspase-3 activity; inhibition, % at 20 µM; 0.71% of 330,000 active; active = inhibition of at least 40% at 20 µM
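Material: reconstituted apoptosome with Apaf-1, cytochrome c, caspase-9, procaspase-3, dATP. Technique: Rh110 fluorescence intensity. Buffer or medium: pH 7.5 Hepes buffer with CHAPS, BSA, DTT. Times: 30 min plus 50 min, RT.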
SENP8 block-2 = human SENP8 protease inhibitors, primary screen, biochemical, fluorescence, Nedd8 protein substrate, uHTS; Sentrin-specific protease 8 (Homo sapiens), Q96LD8; recombinant SENP8; inhibition, % at 20 µM; 0.64% of 360,000 active; AID 602440, 2012; in the data active = inhibition mostly above about 40%, no sharp cut-off; inactive = mostly below about 27%
SENP6 inh = SENP6 protease inhibitors, primary screen, biochemical, luminescence, uHTS; Sentrin-specific protease 6 (Homo sapiens), Q9GZR1; Recombinant SENP6 catalytic domain, aminoluciferin luminescence; inhibition, % at 10 µM; 1.8% of 330,000 active;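 active = inhibition above about 50% at the single tested dose, limit read from the data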
Target sequence (Q9GZR1 628-1112 limits assumed): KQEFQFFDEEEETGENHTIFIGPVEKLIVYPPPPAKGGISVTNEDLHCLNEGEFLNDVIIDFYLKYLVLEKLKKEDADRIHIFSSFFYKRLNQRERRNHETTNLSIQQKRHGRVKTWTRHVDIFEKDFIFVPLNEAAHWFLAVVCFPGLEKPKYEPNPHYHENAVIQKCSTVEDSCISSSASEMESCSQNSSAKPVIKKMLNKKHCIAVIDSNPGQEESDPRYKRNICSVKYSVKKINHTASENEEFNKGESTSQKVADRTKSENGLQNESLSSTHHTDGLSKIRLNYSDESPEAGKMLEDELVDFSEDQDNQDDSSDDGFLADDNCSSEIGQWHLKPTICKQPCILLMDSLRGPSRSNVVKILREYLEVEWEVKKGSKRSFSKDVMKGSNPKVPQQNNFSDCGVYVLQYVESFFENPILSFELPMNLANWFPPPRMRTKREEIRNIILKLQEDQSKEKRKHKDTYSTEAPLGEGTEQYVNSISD
Casp3 UBC13 ctr = CASP3 inhibitor validation, counterassay for project on UBE2N polyubiquitination blockers, biochemical, one dose; shares compounds with UBC13 inh; Recombinant caspase-3, Caspase-Glo 3/7 luminescence, 60 min; inhibition, % at 20 µM; 4% of 1,400 active; AID 488856, 2010;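 active = mean inhibition across replicates above about 26%, limit read from the data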
UBC13 confirm = UBC13 polyubiquitination inhibitors, single-point retest, confirmation, biochemical, TR-FRET, single concentration; shares compounds with UBC13 inh; inhibition, % at 10 µM; 68% of 1,400 active; in the data active = inhibition above about 45%
A number is an active result.

Results for O=C(C=Cc1ccco1)c1ccc([N+](=O)[O-])cc1 ?
SENP8 block-2: inactive

What do the screens show for `Cc1cc(C)cc(OCC(=O)NNC(=S)NC(=O)C2CC2)c1`?
SENP8 block-1: inactive; UBC13 inh: 83.4; SENP7 block: inactive; Apaf-1 inh: inactive; SENP8 block-2: inactive; SENP6 inh: inactive; Casp3 UBC13 ctr: inactive; UBC13 confirm: 104.0

What do the screens show for `COc1ccc(-c2cc(N3C(=O)Nc4ccccc4N3O)n[nH]2)cc1`?
SENP8 block-1: inactive; UBC13 inh: inactive; SENP7 block: inactive; Apaf-1 inh: inactive; SENP8 block-2: inactive; SENP6 inh: inactive

What do the screens show for `Cc1ccc(Nc2cc(C)nc(NCc3ccccc3)n2)cc1`?
SENP8 block-1: inactive; UBC13 inh: 55.6; SENP7 block: inactive; Apaf-1 inh: inactive; SENP8 block-2: inactive; SENP6 inh: inactive; Casp3 UBC13 ctr: inactive; UBC13 confirm: 82.6

What do the screens show for `Cc1ccccc1C(=O)NCC(=O)NNC(=S)NC(=O)c1ccccc1`?
SENP8 block-1: inactive; UBC13 inh: 80.4; SENP7 block: inactive; Apaf-1 inh: inactive; SENP8 block-2: inactive; SENP6 inh: inactive; Casp3 UBC13 ctr: inactive; UBC13 confirm: 81.9

How did Cc1c(O)ccc(/C(Cc2ccc3ccccc3n2)=N\O)c1O do in these assays?
SENP8 block-1: inactive; UBC13 inh: inactive; SENP7 block: inactive; Apaf-1 inh: inactive; SENP8 block-2: inactive; SENP6 inh: inactive

Results for COc1ccccc1[C@@H]1C(c2cccc(C)c2)=NN(c2ccccc2)[C@H]1C(=O)N1CCOC1=O ?
SENP8 block-1: inactive; UBC13 inh: 46.5; SENP7 block: inactive; Apaf-1 inh: inactive; SENP8 block-2: inactive; SENP6 inh: inactive; Casp3 UBC13 ctr: inactive; UBC13 confirm: 46.4

What do the screens show for `COc1ccccc1NC(=O)c1cc(S(=O)(=O)N2CCCCCC2)ccc1F`?
SENP8 block-1: inactive; UBC13 inh: 68; SENP7 block: inactive; Apaf-1 inh: inactive; SENP8 block-2: inactive; SENP6 inh: inactive; Casp3 UBC13 ctr: inactive; UBC13 confirm: 90

How did Cn1cncc1C#Cc1c(-c2ccc(S(C)(=O)=O)cc2)sc2ccccc12 do in these assays?
SENP8 block-1: inactive; UBC13 inh: 68.9; SENP7 block: inactive; Apaf-1 inh: inactive; SENP8 block-2: inactive; SENP6 inh: inactive; Casp3 UBC13 ctr: inactive; UBC13 confirm: 49.7

What do the screens show for `Oc1ccc(-c2csc(-c3cccnc3)n2)cc1O`?
SENP8 block-1: inactive; UBC13 inh: inactive; SENP7 block: inactive; Apaf-1 inh: inactive; SENP8 block-2: inactive; SENP6 inh: inactive

Results for COc1cc(NCc2ccccc2)c2ncn(C(C)C)c2c1 ?
SENP8 block-1: inactive; UBC13 inh: inactive; SENP7 block: inactive; Apaf-1 inh: inactive; SENP8 block-2: inactive; SENP6 inh: inactive

What do the screens show for `COc1ccc(OCC(=O)NNC(=S)NC(=O)C2CC2)cc1`?
SENP8 block-1: inactive; UBC13 inh: 78.9; SENP7 block: inactive; Apaf-1 inh: inactive; SENP8 block-2: inactive; SENP6 inh: inactive; Casp3 UBC13 ctr: inactive; UBC13 confirm: 100.8

How did CC(C)(C)NC(=O)C(c1ccnc2ccccc12)n1c(=O)c(-c2cc3ccccc3[nH]2)nc2ccccc21 (stereo not drawn) do in these assays?
SENP8 block-2: inactive

What do the screens show for `CCN(CC)CCNc1ncnc2c1sc1nc(N3CCOCC3)c3c(c12)CCCC3`?
SENP8 block-1: inactive; UBC13 inh: 69.4; SENP7 block: inactive; Apaf-1 inh: inactive; SENP8 block-2: inactive; SENP6 inh: inactive; Casp3 UBC13 ctr: inactive; UBC13 confirm: 84.3

What do the screens show for `CC(C)NC(=O)C1(C)Cc2c(-c3ccc(N(C)C)cc3)ccnc2O1` (stereo not drawn)?
SENP8 block-2: inactive
